According to ChEMBL document CHEMBL1154423, “Activity of colistin against heteroresistant Acinetobacter baumannii and emergence of resistance in an in vitro pharmacokinetic/pharmacodynamic model” (Antimicrob Agents Chemother, 2007):

Legend:
[1] = test system: Acinetobacter baumannii; assay: Antibacterial activity against Acinetobacter baumannii ATCC 19606 assessed as AUBC (0 to 72 hrs) normalized to log10CFU/ml in in vitro PK/PD model at loading dose of 0.30 mg and maintenance dose of 0.23 mg dosed at 8 hrs intervals; format: functional, organism-based
Method in brief: (§1)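 One-compartment in vitro PK/PD model at 37°C. Cation-adjusted Mueller-Hinton broth was pumped from a reservoir into the central compartment, with an early-log-phase inoculum of about 10^6 CFU/ml. Colistin sulfate simulated human colistin PK. Intermittent regimens were dosed into the central compartment; for the continuous regimen, colistin was spiked into the reservoir broth. Viable counts were by spiral plating over 0–72 h, AUBC0-72 normalized to log10 CFU/ml at t=0, n=3.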

[2] = test system: Acinetobacter baumannii; assay: Antimicrobial activity against gentamicin and ciprofloxacin resistant Acinetobacter baumannii ATCC 19606; format: functional, organism-based
[3] = test system: Acinetobacter baumannii; assay: Antibacterial activity against Acinetobacter baumannii ATCC 19606 assessed as AUBC (0 to 72 hrs) normalized to log10CFU/ml in in vitro PK/PD model at loading dose of 0.90 mg and maintenance dose of 0.89 mg dosed at 24 hrs intervals; format: functional, organism-based; method in brief: as §1
[4] = test system: Acinetobacter baumannii; assay: Antibacterial activity against Acinetobacter baumannii isolate 6 assessed as AUBC (0 to 72 hrs) normalized to log10CFU/ml in in vitro PK/PD model at continuous maintenance dose of 4.5 ug/ml; format: functional, organism-based; method in brief: as §1
[5] = test system: Acinetobacter baumannii; assay: Antimicrobial activity against Ceftazidime resistant Acinetobacter baumannii isolate 6; format: functional, organism-based
[6] = test system: Acinetobacter baumannii; assay: Antibacterial activity against Acinetobacter baumannii isolate 6 assessed as AUBC (0 to 72 hrs) normalized to log10CFU/ml in in vitro PK/PD model at loading dose of 0.90 mg and maintenance dose of 0.89 mg dosed at 24 hrs intervals; format: functional, organism-based; method in brief: as §1
[7] = test system: Acinetobacter baumannii; assay: Antibacterial activity against Acinetobacter baumannii isolate 6 assessed as AUBC (0 to 72 hrs) normalized to log10CFU/ml in in vitro PK/PD model at loading dose of 0.30 mg and maintenance dose of 0.23 mg dosed at 8 hrs intervals; format: functional, organism-based; method in brief: as §1
[8] = test system: Acinetobacter baumannii; assay: Antibacterial activity against Acinetobacter baumannii ATCC 19606 assessed as AUBC (0 to 72 hrs) normalized to log10CFU/ml in in vitro PK/PD model at continuous maintenance dose of 4.5 ug/ml; format: functional, organism-based; method in brief: as §1
[9] = test system: Acinetobacter baumannii; assay: Antibacterial activity against Acinetobacter baumannii ATCC 19606 assessed as AUBC (0 to 72 hrs) normalized to log10CFU/ml in in vitro PK/PD model at loading dose of 0.45 mg and maintenance dose of 0.39 mg dosed at 12 hrs intervals; format: functional, organism-based; method in brief: as §1
[10] = test system: Acinetobacter baumannii; assay: Antibacterial activity against Acinetobacter baumannii isolate 6 assessed as AUBC (0 to 72 hrs) normalized to log10CFU/ml in in vitro PK/PD model at loading dose of 0.45 mg and maintenance dose of 0.39 mg dosed at 12 hrs intervals; format: functional, organism-based; method in brief: as §1
[11] = Cmax in in vitro PK/PD model at loading dose of 0.90 mg and maintenance dose of 0.89 mg dosed at 24 hrs intervals; format: ADME, organism-based; set-up: dose 0.9 mg
[12] = Cmax in in vitro PK/PD model at loading dose of 0.45 mg and maintenance dose of 0.39 mg dosed at 12 hrs intervals; format: ADME, organism-based; set-up: dose 0.45 mg
[13] = Cmax in in vitro PK/PD model at loading dose of 0.30 mg and maintenance dose of 0.23 mg dosed at 8 hrs intervals; format: ADME, organism-based; set-up: dose 0.3 mg

Row | Cmax [11] [ng/mL] | Cmax [12] [ng/mL] | Cmax [13] [ng/mL] | Sequence | AUBC [1] [log10CFU/ml] | MIC [2] [µg/mL] | AUBC [3] [log10CFU/ml] | AUBC [4] [log10CFU/ml] | MIC [5] [µg/mL] | AUBC [6] [log10CFU/ml] | AUBC [7] [log10CFU/ml] | AUBC [8] [log10CFU/ml] | AUBC [9] [log10CFU/ml] | AUBC [10] [log10CFU/ml]
1 |  |  |  | COLISTIN [listing 1 of 2 here] | 68.5 | 1 | 67 | 65.6 | 1 | 58.5 | 68 | 72.7 | 68.5 | 64.9
2 | 9000 | 4500 | 3000 | COLISTIN [listing 2 of 2 here] |  |  |  |  |  |  |  |  |  | 
